Assay results reported in ChEMBL document CHEMBL2146375, “Synthesis and evaluation of indole-containing 3,5-diarylisoxazoles as potential pro-apoptotic antitumour agents” (Eur J Med Chem, 2012).

What was measured:
[1] = Cytotoxicity against human COLO320 cells assessed as cell viability after 72 hrs by WST-1 assay; type: functional, cell-based; conditions: COLO 320, 72 h
Procedure, shortened: (§1)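 Cells grown in DMEM with L-glutamine (2 mM), 10% foetal bovine serum, 2.5% horse serum and penicillin/streptomycin at 37 °C under 5% CO₂. Seeded at 2 × 10³ cells/well and exposed to compound for 72 h, with DMSO ≤0.2% final. WST-1 added, absorbance read at 450 nm, and % reduction vs control calculated. IC₅₀ and Emax from nonlinear least-squares curve fit. Mean ± SEM, n = 3.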

Calu-3 [2] = assay: Cytotoxicity against human Calu3 cells assessed as cell viability after 72 hrs by WST-1 assay; type: functional, cell-based; conditions: Calu-3, 72 h; procedure, shortened: as §1
COLO 320 = assay: Induction of apoptosis in human COLO320 cells assessed as induction of caspase-3/7 at 20 uM after 4 hrs by spectrofluorimetry relative to control; type: functional; conditions: in the assay text read “at 10 uM” for “at 20 uM”
Procedure, shortened: (§2)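 Cells seeded at 7 × 10³/well and treated with compound for 4 h. Apo-ONE homogeneous caspase-3/7 substrate then added. Fluorescence read at excitation 485 nm and emission 530 nm. Result given as the ratio of treated-cell signal to vehicle-only cells.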

Calu-3 [3] = assay: Induction of apoptosis in human Calu3 cells assessed as induction of caspase-3/7 at 10 uM after 4 hrs by spectrofluorimetry relative to control; type: functional; conditions: in the assay text read “at 20 uM” for “at 10 uM”; procedure, shortened: as §2
[4] = Cytotoxicity against human BSMC cells assessed as cell viability at 20 uM after 72 hrs by WST-1 assay; type: cell-based
Procedure, shortened: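 Normal human bronchial smooth muscle cells grown in DMEM with 10% FBS and exposed to compound for 72 h. Viability compared with untreated control.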

Which IC50 [1] does the source give for `O=c1[nH]cc(F)c(=O)[nH]1` [FLUOROURACIL] here?
The IC50 was 12.5 µM.

With `COc1ccc2[nH]c(-c3cc(-c4cccc(F)c4)no3)cc2c1` as the molecule, how does the IC50 [1] read?
The IC50 was over 100 µM.

And the IC50 (Calu-3 [2])?
Its IC50 is 97.9 µM.

Which IC50 [1] does the source give for `COc1cccc(-c2cc(-c3cc4ccccc4n3C)on2)c1` here?
The IC50 was over 100 µM.

And the IC50 (Calu-3 [2])?
Its IC50 is over 100 µM.

Which results are given for `Cn1c(-c2cc(-c3cccc(F)c3)on2)cc2ccccc21`?
IC50 [1]: > 100 µM; IC50 (Calu-3 [2]): > 100 µM

Which results are given for `COc1ccc(-c2cc(-c3cc4ccccc4n3C)no2)cc1`?
IC50 [1]: > 100 µM; IC50 (Calu-3 [2]): > 100 µM

What does the source list for `O=[N+]([O-])c1ccc(-c2cc(-c3ccc4[nH]ccc4c3)on2)cc1`?
IC50 [1]: 14 µM; IC50 (Calu-3 [2]): 25.8 µM; fold change (FC) (COLO 320): 3.76; fold change (FC) (Calu-3 [3]): 2.84; Activity [4]: Toxic

With `COC(=O)c1ccc(-c2cc(-c3ccc4[nH]ccc4c3)on2)cc1` as the molecule, how does the IC50 [1] read?
Its IC50 is over 100 µM.

What about the IC50 (Calu-3 [2]) of the same molecule?
Its IC50 is over 100 µM.

With `Cn1c(-c2cc(-c3ccc(C(F)(F)F)cc3)on2)c(Cl)c2ccccc21` as the molecule, how does the IC50 [1] read?
Its IC50 is over 100 µM.

What about the IC50 (Calu-3 [2]) of the same molecule?
The IC50 was over 100 µM.

For `COc1cccc(-c2cc(-c3cc4ccccc4n3C)no2)c1`, which IC50 [1] is on record?
The IC50 was 69.5 µM.

What about the IC50 (Calu-3 [2]) of the same molecule?
Its IC50 is 17.3 µM.

Which results are given for `COc1cccc(-c2cc(-c3cc4ccccc4[nH]3)no2)c1`?
IC50 [1]: > 100 µM; IC50 (Calu-3 [2]): > 100 µM

Which results are given for `COc1ccc(-c2cc(-c3cc4ccccc4[nH]3)no2)cc1`?
IC50 [1]: > 100 µM; IC50 (Calu-3 [2]): > 100 µM

For `Cn1c(-c2cc(-c3ccc(F)cc3)no2)cc2ccccc21`, which IC50 [1] is on record?
Its IC50 is over 100 µM.

What about the IC50 (Calu-3 [2]) of the same molecule?
The IC50 was over 100 µM.

For `COc1ccc(-c2cc(-c3cc4ccccc4n3C)on2)cc1`, which IC50 [1] is on record?
The IC50 was over 100 µM.

What about the IC50 (Calu-3 [2]) of the same molecule?
The IC50 was over 100 µM.

With `COc1cccc(-c2cc(-c3cc4cc(OC)ccc4[nH]3)no2)c1` as the molecule, how does the IC50 [1] read?
Its IC50 is over 100 µM.

What about the IC50 (Calu-3 [2]) of the same molecule?
Its IC50 is over 100 µM.

Which IC50 [1] does the source give for `COc1ccc(-c2cc(-c3ccc4[nH]ccc4c3)on2)cc1` here?
Its IC50 is 13.5 µM.

What about the IC50 (Calu-3 [2]) of the same molecule?
Its IC50 is 22.5 µM.

And the “fold change (FC)” value (COLO 320)?
Its value is 2.18.

What about the “fold change (FC)” value (Calu-3 [3]) of the same molecule?
The value was 2.44.

And the Activity [4]?
The Activity was “Non-toxic”.

Which results are given for `Fc1ccc(-c2cc(-c3ccc4[nH]ccc4c3)on2)cc1`?
IC50 [1]: 13.9 µM; IC50 (Calu-3 [2]): 16.8 µM; fold change (FC) (COLO 320): 1.81; fold change (FC) (Calu-3 [3]): 1.94; Activity [4]: Toxic

For `COc1ccc(-c2cc(-c3c(Cl)c4ccccc4n3C)no2)cc1`, which IC50 [1] is on record?
The IC50 was 78.1 µM.

What about the IC50 (Calu-3 [2]) of the same molecule?
The IC50 was 60.9 µM.

For `COc1cc(-c2cc(-c3ccc4[nH]ccc4c3)on2)cc(OC)c1OC`, which IC50 [1] is on record?
Its IC50 is 9 µM.

And the IC50 (Calu-3 [2])?
Its IC50 is 13.3 µM.

What about the “fold change (FC)” value (COLO 320) of the same molecule?
The value was 2.38.

And the “fold change (FC)” value (Calu-3 [3])?
The value was 3.39.

And the Activity [4]?
The Activity was “Non-toxic”.

With `COc1ccc2[nH]c(-c3cc(-c4cccc(F)c4)on3)cc2c1` as the molecule, how does the IC50 [1] read?
Its IC50 is over 100 µM.

And the IC50 (Calu-3 [2])?
The IC50 was over 100 µM.
